Data as given in ChEMBL document CHEMBL5154945, “Discovery and Optimization of Pyrrolopyrimidine Derivatives as Selective Disruptors of the Perinucleolar Compartment, a Marker of Tumor Progression toward Metastasis” (J Med Chem, 2022).
Activity calls are given as the source filed them. No cut-off for these calls is given here.

What was measured:
PC-3M [1] = assay: Antiproliferative activity against human PC-3M cells expressing PTB/GFP fusion protein assessed as cell growth inhibition and measured every four hrs for 130 hrs by IncuCyte zoom live cell analysis; format: functional, cell-based
In short: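 PC3M-PTB1-GFP cells in DMEM/10% FBS, seeded at 1.25×10^4 cells/ml and left overnight at 37 °C, 5% CO2. Compound added to give 11 final concentrations, 10 nM to 20 μM. Brightfield images taken every 4 h for about 130 h; percent confluence measured.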

PC-3M [2] = assay: Anticancer activity in human PC-3M cells expressing PTB/GFP fusion protein assessed as perinucleolar compartment disassembly and measured after 24 hrs by Hoechst 33342 staining based microscopic method; format: functional, cell-based; conditions: read-out: IC50
In short: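 Imaged by high-content microscopy. Nuclei with PNC spots ≥3 and >0 scored positive. PNC prevalence % = PNC-positive nuclei/total nuclei ×100, normalized to DMSO (0% activity) and 0% PNC (−100%). IC50 from concentration-response.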

[3] = Microsomal stability in CD1 mouse liver microsomes assessed as half life measured upto 60 mins in presence of NADPH by LC-MS analysis; conditions: mouse, microsomes, 1 h
[4] = Permeability of the compound at pH 7.4 incubated for 30 mins by UV plate reader based PAMPA assay; conditions: pampa, pH 7.4, 0.5 h

N=c1c2c(-c3ccccc3)cn(Cc3ccccc3)c2ncn1C1CCOCC1
Activity (PC-3M [1]): Active
IC50 (PC-3M [2]): > 20 µM
t1/2 [3]: 5.2 min
permeability [4]: 1729 10^-6 cm/s
